How the values were obtained:
[1] = property table of leuprolide acetate; no matrix and reference not given; cited from earlier work
[2] = tested on: PC3 spheroids; assay: Anti-tumor response in 3D spheroid culture model; type: cell-based, human; conditions: PC3 3D spheroids, 50 μM, 7 days, n = 3
How it was run: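 PC3 cells were suspended at 2000 cells/mL in 10% FBS-RPMI 1640 with 1% (v/v) Matrigel, plated in ultra-low-attachment wells, centrifuged at 1500 rpm for 10 min and grown at 37 °C, 5% CO2. After 4 days of spheroid formation, test compound was added once at final 50 μM in 2.5% FBS-RPMI. Spheroid area was imaged over 7 days and expressed as fold of day-0 area. n = 3.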

[3] = property table of leuprolide acetate; no reference given; cited from earlier work
[4] = tested on: PC3 cells; assay: Cell proliferation assay in 2D monolayer culture; type: cell-based, human
How it was run: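 PC3 cells were grown in RPMI 1640 with 10% FBS and antibiotics, seeded at 1×10^4 cells/well, attached for 24 h, then dosed in 2.5% FBS-RPMI 1640. Single doses of 50, 100 and 200 μM were read at 72 h; daily 50 μM dosing ran for 4 days. Readout was WST-1 for 1 h with absorbance at 450 nm, versus untreated cells, plus live/dead imaging. n = 3, one-way ANOVA.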

[5] = pH 7.4

CCNC(=O)[C@@H]1CCCN1C(=O)[C@H](CCCNC(=N)N)NC(=O)[C@H](CC(C)C)NC(=O)[C@@H](CC(C)C)NC(=O)[C@H](Cc1ccc(O)cc1)NC(=O)[C@H](CO)NC(=O)[C@H](Cc1c[nH]c2ccccc12)NC(=O)[C@H](Cc1c[nH]cn1)NC(=O)[C@@H]1CCC(=O)N1 [LEU, Leuprolide]
Half-life [1]: 3 h | Spheroid growth (spheroid area/volume), one-time treatment [2]: expansion of spheroid volume | Physiological charge [3]: +1 | Anti-proliferative effect (% of control) ([4]; PC3, treatment repeated daily at 50 µM for 4 days, WST-1, n = 3): 8.9%

CCCCCCCCCCCCCCCCCC(=O)O [SA, stearic acid]
Cell survival / cell growth after one-time treatment ([4]; PC3, one-time treatment, 50, 100, 200 μM, 72 h incubation, WST-1): significantly inhibited cell growth

Leuprolide–lauric acid nanoparticle [LLN]
Change of particle size, short-time stability in PBS [5]: slight increase in the particle size

Leuprolide–palmitic acid nanoparticle [LPN]
Change of particle size, short-time stability in PBS [5]: no significant difference

Leuprolide–stearic acid nanoparticle [LSN]
Change of particle size, short-time stability in PBS [5]: no significant difference
